# Experimental data pooled from the literature.
# Protocols differ between the studies behind these lines.
# STAT3: Signal transducer and activator of transcription 3 (STAT3, Homo sapiens, UniProt P40763)
# CTSB: Cathepsin B (CTSB, Homo sapiens, UniProt P07858)
SMILES,target,observed,mode,method,setting,quantity,value
NC(=O)CC[C@H](NC(=O)[C@@H]1CC[C@@H]2CCN(C(=O)CCCCCC#Cc3cccc4c3CN(C3CCC(=O)NC3=O)C4=O)C[C@H](NC(=O)c3cc4cc(C(=O)P(=O)(O)O)ccc4[nH]3)C(=O)N21)C(=O)NC(c1ccccc1)c1ccccc1 (stereo partly shown),STAT3,protein level,degrader,luciferase,,DC50,360 to 380 nM
CC(=O)N[C@H]1Cc2ccc(cc2)OC/C=C/C[C@@H](C(=O)N[C@@H](CCCNC(=N)N)C(=O)c2nc3ccccc3s2)NC(=O)[C@H](CC(C)C)NC1=O,"Suppressor of tumorigenicity 14 protein (ST14, Homo sapiens, UniProt Q9Y5Y6)",enzyme activity,inhibitor,fluorescence,with preincubation,IC50,4.6 nM
COC(=O)c1cc(N(C)C(=O)c2ccn3ncc(-c4ccc(C(=O)O)cc4)c3c2)ccc1Cl,"Serine/threonine-protein kinase pim-1 (PIM1, Homo sapiens, UniProt P11309)",enzyme activity,inhibitor,,,IC50,93.7 nM
Cn1nccc1[C@]1(CNC(=O)c2ccc(F)c(F)c2-c2ccc(C(F)(F)F)cc2)NC(=O)NC1=O,CTSB,enzyme activity,inhibitor,,,IC50,> 100000 nM
CC(C)C[C@H](NC(=O)[C@H]1O[C@@H]1C(=O)O)C(=O)NCCCCN=C(N)N,CTSB,enzyme activity,inhibitor,,,IC50,5.2 nM
CNC(=O)c1ccc(-c2cnn3ccc(C(=O)N(C)c4ccc(Cl)c(C(=O)O)c4)cc23)cc1,"ALK tyrosine kinase receptor (ALK, Homo sapiens, UniProt Q9UM73)",enzyme activity,inhibitor,,,IC50,> 30000 nM
CCC(C(=O)Nc1cc(NC2CCNC2)ccc1C)n1cc(Br)cc2nc(SCc3ccc(F)cc3)nc1-2 (stereo not shown),CTSB,enzyme activity,inhibitor,,,IC50,> 100000 nM
CC[C@H](C)[C@H](NC(=O)[C@H](CO)NC(=O)CNC(=O)[C@@H](NC(=O)[C@@H](NC(=O)[C@@H](NC(=O)CN)[C@@H](C)O)C(C)C)[C@@H](C)O)C(=O)N[C@@H](CC(C)C)C(=O)N[C@H](C(=O)N1CCC[C@H]1C(=O)N[C@H](C(=O)N[C@@H](CC(=O)O)C(=O)N[C@@H](Cc1ccc(O)cc1)C(=O)NCC(=O)N[C@H]1CSSC[C@@H](C(=O)N[C@@H](CO)C(=O)N[C@H](C(=O)N[C@@H](C)C(=O)N[C@@H](CCSC)C(=O)N[C@@H](Cc2ccc(O)cc2)C(=O)NCC(=O)NCC(=O)N[C@H](C(=O)N[C@H](C(=O)N[C@@H](CC(=O)O)C(=O)N2CCC[C@H]2C(=O)N[C@H](C(=O)N[C@@H](CCCNC(=N)N)C(=O)N[C@@H](Cc2ccccc2)C(=O)N2CCC[C@H]2C(=O)N[C@@H](CC(N)=O)C(=O)N[C@@H](C)C(=O)N[C@@H](Cc2c[nH]c3ccccc23)C(=O)N[C@@H](CCCNC(=N)N)C(=O)N[C@@H](CCC(=O)O)C(=O)N[C@@H](CC(C)C)C(=O)O)[C@@H](C)CC)[C@@H](C)CC)C(C)C)C(C)C)NC(=O)[C@H](CC(C)C)NC(=O)[C@H](Cc2ccccc2)NC(=O)[C@@H]2CCCN2C(=O)[C@H](CC(N)=O)NC(=O)[C@H](Cc2ccccc2)NC1=O)[C@@H](C)CC)[C@@H](C)O,CTSB,enzyme activity,inhibitor,,,IC50,> 200000 nM
CCC(C(=O)Nc1cc(NC2CNC2)ccc1C)n1cccc2nc(SCc3ccc(F)cc3)nc1-2 (stereo not shown),CTSB,enzyme activity,inhibitor,,,IC50,> 100000 nM
NC(=O)CC[C@H](NC(=O)[C@@H]1CC[C@@H]2CCN(C(=O)CCCCCC#Cc3cccc4c3CN(C3CCC(=O)NC3=O)C4=O)C[C@H](NC(=O)c3cc4cc(C(F)(F)P(=O)(O)O)ccc4[nH]3)C(=O)N21)C(=O)NC(c1ccccc1)c1ccccc1 (stereo partly shown),STAT3,protein level,degrader,luciferase,,DC50,360 to 380 nM
